The record followed here is ChEMBL document CHEMBL4014308, “Amphiphilic Tobramycin-Lysine Conjugates Sensitize Multidrug Resistant Gram-Negative Bacteria to Rifampicin and Minocycline” (J Med Chem, 2017).

Activity calls are given as the source filed them. The rule behind the calls is not given here.

Assay [1] relates to Pseudomonas aeruginosa. As to the kind of experiment: Potentiation of rifampicin-induced antibacterial activity against multidrug/extremely drug-resistant/colistin-susceptible Pseudomonas aeruginosa isolate P264-104354 at 4 ug/ml after 18 hrs by checkerboard assay. It counts as functional. In short, it runs like this: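 Checkerboard broth microdilution in MHB: antibiotic serially diluted along one axis, adjuvant along the other (10 × 7 matrix). Inoculum from 0.5 McFarland saline suspension diluted 1:50 in MHB; 18 h at 37 °C. MIC taken as lowest concentration with no growth. FIC per agent = combination MIC/MIC alone; FIC index = sum (≤0.5 synergy).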

The test system of assay [2] is Pseudomonas aeruginosa. As to the kind of experiment: Antibacterial activity against multidrug/extremely drug-resistant/colistin-resistant Pseudomonas aeruginosa isolate 101243 after 18 hrs by microtiter dilution assay. It counts as functional. The conditions noted are these: isolate 101243, 18 h. In short, it runs like this:
(§1)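 Broth microdilution following CLSI guidelines. An overnight culture was adjusted to 0.5 McFarland in saline, then diluted 1:50 in Mueller-Hinton broth. This inoculum was added in equal volume to 2-fold serial dilutions of agent in MHB and incubated 18 h at 37 °C. MIC was the lowest concentration with no visible growth.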

The test system of assay [3] is Pseudomonas aeruginosa. As to the kind of experiment: Antibacterial activity against multidrug/extremely drug-resistant/colistin-susceptible Pseudomonas aeruginosa isolate 101885 after 18 hrs by microtiter dilution assay. It counts as functional. The conditions noted are these: isolate 101885, 18 h. In short, it runs like this: as §1
Assay [4] has as its system Pseudomonas aeruginosa. Description: Synergistic antibacterial activity against Pseudomonas aeruginosa PAO1 after 18 hrs in presence of gentamicin by checkerboard assay. Conditions: PAO1, 18 h. It counts as functional. In short, it runs like this: (§2)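 Checkerboard in MHB: antibiotic diluted along one axis and adjuvant along the other (10 × 7 matrix). Inoculum was a 1:50 dilution in MHB of a 0.5 McFarland saline suspension; incubated 18 h at 37 °C. Each FIC = concentration in the no-growth well divided by the MIC alone; FIC index = sum of both FICs. ≤0.5 synergy, 0.5–4 no interaction, ≥4 antagonism.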

A further assay concerns Enterococcus faecium. Description: Antibacterial activity against Enterococcus faecium ATCC 27270 after 18 hrs by microtiter dilution assay. Conditions: ATCC 27270, 18 h. It is filed as functional. In short, it runs like this:
(§3)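 Broth microdilution per CLSI. Overnight culture adjusted to 0.5 McFarland in saline, diluted 1:50 in Mueller-Hinton broth, and added to an equal volume of 2-fold serial compound dilutions in MHB. Incubated 18 h at 37 °C. MIC taken as the lowest concentration with no visible growth.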

Assay [5] concerns Pseudomonas aeruginosa. As to the kind of experiment: Potentiation of minocycline-induced bactericidal activity against Pseudomonas aeruginosa PAO1 at 0.125 times antibacterial MIC after 90 mins. It counts as functional. In short, it runs like this: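 Combination time-kill in PAO1 (LB, 37 °C). Aliquots taken at 0–360 min, serially diluted in PBS, plated on LB agar, and CFU counted after 20 h at 37 °C.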

For assay [6], the system named is Staphylococcus epidermidis. Description: Antibacterial activity against methicillin-resistant Staphylococcus epidermidis isolate CAN-ICU 61589 after 18 hrs by microtiter dilution assay. It is filed as functional. The conditions noted are these: isolate CAN-ICU 61589, 18 h. In short, it runs like this:
as §1

In assay [7] the test system is Pseudomonas aeruginosa. As to the kind of experiment: Antibacterial activity against multidrug/extremely drug-resistant/colistin-susceptible Pseudomonas aeruginosa isolate 100036 after 18 hrs by microtiter dilution assay. It is filed as functional. Conditions: isolate 100036, 18 h. In short, it runs like this: as §1
The subject of assay [8] is Pseudomonas aeruginosa. Description: Potentiation of moxifloxacin-induced antibacterial activity against Pseudomonas aeruginosa PAO1 at 4 ug/ml after 18 hrs by checkerboard assay. It counts as functional. In short, it runs like this: (§4)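 Checkerboard in Mueller-Hinton broth: antibiotic serially diluted along one axis and adjuvant along the other (10 × 7 matrix). Inoculum from a 0.5 McFarland saline suspension diluted 1:50 in MHB; 18 h at 37 °C, then plate read. MIC is the lowest concentration with no growth. FIC of each agent is its concentration in a no-growth well divided by its MIC alone; FIC index is the sum of both. FIC index ≤0.5 counts as synergy.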

Another assay concerns Klebsiella pneumoniae. Description: Antibacterial activity against Klebsiella pneumoniae ATCC 13883 after 18 hrs by microtiter dilution assay. It is filed as functional. Conditions: ATCC 13883, 18 h. In short, it runs like this:
as §3

Assay [9] concerns Pseudomonas aeruginosa. Description: Potentiation of rifampicin-induced antibacterial activity against Pseudomonas aeruginosa PAO1 at 4 ug/ml after 18 hrs by checkerboard assay. It is filed as functional. In short, it runs like this: (§5)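 Checkerboard in MHB with a 10 × 7 matrix: antibiotic serially diluted along one axis, adjuvant along the other. Inoculum was a 1:50 dilution of a 0.5 McFarland suspension, incubated 18 h at 37 °C and read on a plate reader. Each FIC is the concentration in a no-growth well divided by the MIC alone; FIC index is their sum, with ≤0.5 taken as synergy.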

Assay [10] has as its system Pseudomonas aeruginosa. As to the kind of experiment: Potentiation of minocycline-induced antibacterial activity against multidrug/extremely drug-resistant/colistin-susceptible Pseudomonas aeruginosa isolate P262-101856 assessed as fold reduction in minocycline MIC at 4 ug/ml after 18 hrs by checkerboard assay relative to control. It counts as functional. In short, it runs like this:
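Checkerboard in Mueller-Hinton broth, 10 × 7 matrix, with the adjuvant held at 4 µg/mL. Inoculum from a 0.5 McFarland suspension diluted 1:50; 18 h at 37 °C. Antibiotic MIC (lowest concentration with no growth) with adjuvant is compared with the antibiotic MIC alone, giving a fold reduction.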

The test system of a further assay is Enterococcus faecalis. As to the kind of experiment: Antibacterial activity against Enterococcus faecalis ATCC 29212 after 18 hrs by microtiter dilution assay. It is filed as functional. Conditions: ATCC 29212, 18 h. In short, it runs like this: as §3
The test system of assay [11] is Pseudomonas aeruginosa. Description: Synergistic antibacterial activity against Pseudomonas aeruginosa PAO1 after 18 hrs in presence of erythromycin by checkerboard assay. The conditions noted are these: PAO1, 18 h. It is filed as functional. In short, it runs like this:
as §2

Assay [12] can be described thus: Ratio of cytotoxic concentration against human JIMT1 cells to synergistic concentration for Pseudomonas aeruginosa PAO1 in presence of minocycline.
For assay [13], the system named is Pseudomonas aeruginosa. Description: Synergistic antibacterial activity against Pseudomonas aeruginosa PAO1 after 18 hrs in presence of ceftazidime by checkerboard assay. It is filed as functional. Conditions: PAO1, 18 h. In short, it runs like this:
as §2

Assay [14] has as its system Pseudomonas aeruginosa. Description: Synergistic antibacterial activity against Pseudomonas aeruginosa PAO1 after 18 hrs in presence of minocycline by checkerboard assay. It counts as functional. The conditions noted are these: PAO1, 18 h. In short, it runs like this:
as §2

The subject of assay [15] is Pseudomonas aeruginosa. Description: Potentiation of minocycline-induced antibacterial activity against Pseudomonas aeruginosa PAO750 harboring RND efflux pump/OpmH deletion mutant after 18 hrs by checkerboard assay. It counts as functional. In short, it runs like this:
as §5

The test system of assay [16] is Pseudomonas aeruginosa. Description: Synergistic antibacterial activity against Pseudomonas aeruginosa PAO1 after 18 hrs in presence of kanamycin A by checkerboard assay. Conditions: PAO1, 18 h. It counts as functional. In short, it runs like this:
as §2

A short description of assay [17]: Ratio of cytotoxic concentration against human JIMT1 cells to synergistic concentration for Pseudomonas aeruginosa PAO1 in presence of rifampicin.
Assay [18] has as its system Pseudomonas aeruginosa. Description: Disruption of proton motive force in Pseudomonas aeruginosa PAO1 cytoplasmic membrane assessed as repression of bacterial swimming motility after 20 hrs. It is filed as functional. In short, it runs like this:
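Swim plates of 0.3% agar with tryptone 5 g/L and NaCl 2.5 g/L, agent mixed into the medium and plates dried 2 h. PAO1 at 1.0 McFarland in 0.85% saline was point-inoculated at the center, and plates incubated 20 h at 37 °C before swim diameter was imaged.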

The subject of the next assay is Acinetobacter baumannii. Description: Potentiation of rifampicin-induced antibacterial activity against multidrug-resistant Acinetobacter baumannii 110193 at 4 ug/ml after 18 hrs by checkerboard assay. It is filed as functional. In short, it runs like this:
as §4

The subject of assay [19] is Pseudomonas aeruginosa. As to the kind of experiment: Induction of outer membrane permeabilization in Pseudomonas aeruginosa PAO1 at 32 ug/ml after 30 mins by CFDASE staining based fluorescence assay. It is filed as functional. In short, it runs like this:
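Log-phase PAO1 washed in PBS, brought to OD600 0.5 and loaded with 100 µM CFDASE for 30 min at 37 °C, then washed. Cells were exposed to agent for 30 min at 37 °C and supernatant fluorescence read at 488/520 nm. Untreated cells were subtracted; 1% Triton X-100 served as positive control.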

A further assay has as its system Staphylococcus aureus. Description: Antibacterial activity against Staphylococcus aureus ATCC 29213 after 18 hrs by microtiter dilution assay. It counts as functional. Conditions: ATCC 29213, 18 h. In short, it runs like this:
as §1

For orientation: MIC means the least concentration at which growth counts as inhibited. Regarding `Cl.Cl.Cl.Cl.Cl.Cl.Cl.NCCCC[C@H](N)C(=O)N(CCCCCCCCCCCCO[C@@H]1[C@@H](O[C@H]2O[C@H](CO)[C@@H](O)[C@H](N)[C@H]2O)[C@H](N)C[C@H](N)[C@H]1O[C@H]1O[C@H](CN)[C@@H](O)C[C@H]1N)Cc1c2ccccc2c(Cl)c2ccccc12`, the “fractional inhibitory concentration index (FICI)” value in the assay on Pseudomonas aeruginosa [1] was determined as 0.094; in the assay on Pseudomonas aeruginosa [8], 0.313; in the assay on Pseudomonas aeruginosa [9], 0.094; in the assay on Pseudomonas aeruginosa [15] it was 0.75; in the assay with Acinetobacter baumannii, 0.095. The minimal inhibitory concentration (MIC) against Pseudomonas aeruginosa [2] is 16 µg/mL; in the assay on Pseudomonas aeruginosa [3], 16 µg/mL; in the assay on Pseudomonas aeruginosa [4] it was 4 µg/mL; against Enterococcus faecium, 8 µg/mL; in [6], 4 µg/mL; against Pseudomonas aeruginosa [7] it was 32 µg/mL. The MIC with Klebsiella pneumoniae worked out at 128 µg/mL; in the assay on Enterococcus faecalis it was 16 µg/mL; in the assay with Pseudomonas aeruginosa [11] it was 4 µg/mL; with Pseudomonas aeruginosa [13], 2 µg/mL; in the assay with Pseudomonas aeruginosa [14] it was 1 µg/mL; in the assay on Pseudomonas aeruginosa [16], 0.5 µg/mL. Further, it took 8 µg/mL to inhibit growth in the assay with Staphylococcus aureus (MIC). Moreover, the result with Pseudomonas aeruginosa [5] and with Pseudomonas aeruginosa [19] was Active. The “fold change (FC)” value in the assay on Pseudomonas aeruginosa [10] is on record as 128. Besides, the Ratio in [12] and in [17] was 6 each time. For the same compound, in the assay with Pseudomonas aeruginosa [18], the Activity result is “Dose-dependent effect”.
